The test system of test [1] is Enterobacter cloacae. The test can be described thus: Antibacterial activity against Enterobacter cloacae MA2646. The format is functional.
The subject of test [2] is Escherichia coli. The test is described as follows: Antibacterial activity against Escherichia coli H560. The format is functional. Summed up:
(§1)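 Minimum inhibitory concentration measured by standard microtitration, run as part of a panel of 11 bacterial organisms.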

Test [3] has as its system Escherichia coli. The test can be described thus: Antibacterial activity against Escherichia coli Vogel. Format: functional. The procedure, abridged:
as §1

Test [4] has as its system Staphylococcus aureus. The test is described as follows: Antibacterial activity against Staphylococcus aureus UC76. The format is functional. Summed up:
as §1

For test [5], the system named is Providencia rettgeri. The test is described as follows: Antibacterial activity against Providencia rettgeri M1771. The format is functional. The procedure, abridged:
as §1

Test [6] concerns Streptococcus pyogenes. The test is described as follows: Antibacterial activity against Streptococcus pyogenes C203. The format is functional. The procedure, abridged:
as §1

Test [7] deals with DNA gyrase (Escherichia coli, UniProt P0AES4+P0AES6). The test can be described thus: 50% inhibitory concentration against DNA-gyrase. The format is protein-complex assay.
Test [8] has as its system Streptococcus pneumoniae. The test can be described thus: Antibacterial activity against Streptococcus pneumoniae SV-1. Format: functional. Summed up:
as §1

In test [9] the test system is Enterococcus faecalis. The test can be described thus: Antibacterial activity against Streptococcus faecalis MGH-2. The format is functional. The procedure, abridged: as §1
Test [10] has as its system Klebsiella pneumoniae. The test can be described thus: Antibacterial activity against Klebsiella pneumoniae MGH-2. The format is functional. Summed up:
as §1

The subject of test [11] is Escherichia coli. The test is described as follows: Median protective dose against Escherichia coli, determined in acute, lethal systemic infection in female charles river CD-1 mice (sc). The format is functional. As to conditions: read-out: PD50. Summed up: (§2)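 Female Charles River CD-1 mice (18-22 g) were challenged intraperitoneally with about 100 median lethal doses in 0.5 mL 5% hog gastric mucin. Single compound doses in a twofold rising series were given in 0.5 mL at the time of challenge: sc as aqueous solution, po by gavage in 5% gum acacia. Groups of eight mice were used per dose. PD50 was estimated from survival percentages by log probit.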

Test [12] deals with Pseudomonas aeruginosa. The test is described as follows: Antibacterial activity against Pseudomonas aeruginosa UI-18. Format: functional. The procedure, abridged: as §1
Test [13] has as its system Staphylococcus aureus. The test can be described thus: Antibacterial activity against Staphylococcus aureus H-228. Format: functional. Summed up:
as §1

Test [14] concerns Escherichia coli. The test can be described thus: Median protective dose against Escherichia coli, determined in acute, lethal systemic infection in female charles river CD-1 mice (po). As to conditions: for ED50: Escherichia coli, po, read-out: PD50. Details: PD50: unit not given here. The format is functional. The procedure, abridged:
as §2

Values after ≈ are worked out from the molar mass of the structure shown. Some results are limits rather than exact numbers.

One may read the MIC as the lowest concentration that inhibits growth of the organism. For orientation: IC50 means the concentration that inhibits the measured activity by half. With `CCNCC1CCN(c2c(F)cc3c(=O)c(C(=O)O)cn(C4CC4)c3c2F)C1` (stereo not drawn) [PD-117558], the minimal inhibitory concentration (MIC) in test [1] worked out at 0.2 µg/mL (≈ 0.511 µM); in test [2], 0.025 µg/mL (≈ 0.0639 µM); in [3], 0.05 µg/mL (≈ 0.128 µM); in test [4], 0.006 µg/mL (≈ 0.0153 µM); in test [5] it was 0.2 µg/mL (≈ 0.511 µM); in test [6] it was 0.025 µg/mL (≈ 0.0639 µM). For the same compound, the MIC turned out to be 0.025 µg/mL (≈ 0.0639 µM) in test [8]; 0.025 µg/mL (≈ 0.0639 µM) in test [9]; 0.1 µg/mL (≈ 0.255 µM) in [10]; 0.4 µg/mL (≈ 1.02 µM) in test [12]; 0.05 µg/mL (≈ 0.128 µM) in [13]. Moreover, the half-inhibitory concentration (IC50) in test [7] is 3.58 µM. In addition, the ED50 in [11] worked out at 1 mg/kg; in test [14], 4.2 mg/kg.

On to `CCNCC1CCN(c2c(F)c(NC(C)=O)c3c(=O)c(C(=O)O)cn(C4CC4)c3c2F)C1` (stereo not drawn), for which the minimum inhibitory concentration (MIC) in test [1] was more than 25 µg/mL; in test [2] it was 12.5 µg/mL (≈ 27.9 µM); in test [3] it was more than 25 µg/mL; in test [4] it was 3.1 µg/mL (≈ 6.91 µM); in test [5] it was more than 25 µg/mL; in [6], 12.5 µg/mL (≈ 27.9 µM). Also, the minimum inhibitory concentration (MIC) in test [8] is 6.3 µg/mL (≈ 14 µM); in [9], 12.5 µg/mL (≈ 27.9 µM); in [10], more than 25 µg/mL; in [12], more than 25 µg/mL; in [13], 12.5 µg/mL (≈ 27.9 µM). This compound yielded an IC50 in test [7] of more than 223 µM.

Take `CC(=O)Nc1c(F)c(N2CCNCC2)c(F)c2c1c(=O)c(C(=O)O)cn2C1CC1`: the MIC in test [1], in test [2], in [3], in test [4], in test [5] and in test [6] was more than 25 µg/mL each time. Also, the minimum inhibitory concentration (MIC) in test [8], in test [9], in [10], in test [12] and in test [13] was more than 25 µg/mL each time. The compound further returned an IC50 in [7] of more than 246 µM.

`Nc1c(F)c(N2CCC(N)C2)c(F)c2c1c(=O)c(C(=O)O)cn2C1CC1` (stereo not drawn): the minimum inhibitory concentration (MIC) was 0.006 µg/mL (≈ 0.0165 µM) in [1]; 0.003 µg/mL (≈ 0.00823 µM) in [2]; 0.006 µg/mL (≈ 0.0165 µM) in test [3]; 0.006 µg/mL (≈ 0.0165 µM) in [4]; 0.025 µg/mL (≈ 0.0686 µM) in test [5]; 0.025 µg/mL (≈ 0.0686 µM) in [6]. The MIC stood at 0.006 µg/mL (≈ 0.0165 µM) in test [8]; 0.025 µg/mL (≈ 0.0686 µM) in [9]; 0.006 µg/mL (≈ 0.0165 µM) in test [10]; 0.05 µg/mL (≈ 0.137 µM) in [12]; 0.013 µg/mL (≈ 0.0357 µM) in [13]. This compound had a 50% inhibitory concentration (IC50) in test [7] of 7.14 µM. Moreover, the values for the ED50 in test [11] and in [14] were 0.4 mg/kg and 1.6 mg/kg, respectively.

Turning to `NCC1CCN(c2c(F)c(N)c3c(=O)c(C(=O)O)cn(C4CC4)c3c2F)C1` (stereo not drawn), the MIC was 0.025 µg/mL (≈ 0.0661 µM) in test [1]; 0.003 µg/mL (≈ 0.00793 µM) in [2]; 0.013 µg/mL (≈ 0.0344 µM) in test [3]; 0.003 µg/mL (≈ 0.00793 µM) in test [4]; 0.05 µg/mL (≈ 0.132 µM) in [5]; 0.003 µg/mL (≈ 0.00793 µM) in test [6]. Also, the minimal inhibitory concentration (MIC) was found to be 0.003 µg/mL (≈ 0.00793 µM) in [8]; 0.013 µg/mL (≈ 0.0344 µM) in [9]; 0.025 µg/mL (≈ 0.0661 µM) in test [10]; 0.1 µg/mL (≈ 0.264 µM) in [12]; 0.006 µg/mL (≈ 0.0159 µM) in test [13]. This compound also had an IC50 in test [7] of 7.66 µM. The ED50 in [11] stood at 0.8 mg/kg; in test [14], 12 mg/kg.

Take `CNc1c(F)c(N2CCNCC2)c(F)c2c1c(=O)c(C(=O)O)cn2C1CC1`: the MIC stood at 0.1 µg/mL (≈ 0.264 µM) in test [1]; 0.025 µg/mL (≈ 0.0661 µM) in [2]; 0.1 µg/mL (≈ 0.264 µM) in test [3]; 0.2 µg/mL (≈ 0.529 µM) in test [4]; 0.8 µg/mL (≈ 2.11 µM) in test [5]; 3.1 µg/mL (≈ 8.19 µM) in test [6]. The MIC in test [8] stood at 0.8 µg/mL (≈ 2.11 µM); in test [9], 1.6 µg/mL (≈ 4.23 µM); in [10] it was 0.1 µg/mL (≈ 0.264 µM); in [12] it was 1.6 µg/mL (≈ 4.23 µM); in test [13], 0.8 µg/mL (≈ 2.11 µM). The compound also had a concentration for half-maximal inhibition (IC50) in test [7] of 36.5 µM. The ED50 was 0.8 mg/kg in test [11] and 1.5 mg/kg in test [14].

For `O=C(O)c1cn(C2CC2)c2c(F)c(N3CCNCC3)c(F)cc2c1=O`, the MIC amounted to 0.05 µg/mL (≈ 0.143 µM) in [1]; 0.025 µg/mL (≈ 0.0716 µM) in [2]; 0.1 µg/mL (≈ 0.286 µM) in test [3]; 0.1 µg/mL (≈ 0.286 µM) in test [4]; 0.1 µg/mL (≈ 0.286 µM) in test [5]; 0.8 µg/mL (≈ 2.29 µM) in [6]. In addition, the MIC in test [8] came out at 0.8 µg/mL (≈ 2.29 µM); in test [9], 0.4 µg/mL (≈ 1.15 µM); in test [10], 0.05 µg/mL (≈ 0.143 µM); in test [12], 0.2 µg/mL (≈ 0.573 µM); in test [13] it was 0.4 µg/mL (≈ 1.15 µM). Also, the IC50 in test [7] is 8.02 µM. Also, the ED50 in [11] is 0.3 mg/kg. In [14], the PD50 turned out to be 0.45.

As for `CCNCC1CCN(c2c(F)c(N)c3c(=O)c(C(=O)O)cn(C4CC4)c3c2F)C1` (stereo not drawn), the MIC in [1] was 0.05 µg/mL (≈ 0.123 µM); in [2] it was 0.013 µg/mL (≈ 0.032 µM); in test [3], 0.05 µg/mL (≈ 0.123 µM); in test [4], 0.003 µg/mL (≈ 0.00738 µM); in [5], 0.05 µg/mL (≈ 0.123 µM); in test [6] it was 0.013 µg/mL (≈ 0.032 µM). Also, the minimum inhibitory concentration (MIC) in test [8] is 0.003 µg/mL (≈ 0.00738 µM); in [9], 0.025 µg/mL (≈ 0.0615 µM); in test [10], 0.05 µg/mL (≈ 0.123 µM); in test [12], 0.4 µg/mL (≈ 0.984 µM); in test [13] it was 0.013 µg/mL (≈ 0.032 µM). This compound showed an IC50 in test [7] of 6.64 µM. For the same compound, the ED50 in test [11] was determined as 2.4 mg/kg. Also, the PD50 in test [14] is given as 16.

The values are drawn from ChEMBL document CHEMBL1124255, “7-substituted 5-amino-1-cyclopropyl-6,8-difluoro-1,4-dihydro-4-oxo-3- quinolinecarboxylic acids: synthesis and biological activity of a new class of quinolone antibacterials” (J Med Chem, 1988).
